Screening data as filed in PubChem BioAssay.
Hits are enriched below; roughly 2.4% of the tested compounds scored in any of these assays.
FID counter – displaces DNA intercalator in HCV helicase counter-screen; DNA fluorescent intercalator displacement, fluorescence; inhibition, % at 7.9 µM; 0.17% of 290,000 active; AID 1845; in the data active = inhibition above about 37%;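 also: 0% = vehicle and 100% = reference compound; higher means more ethidium bromide displaced from hairpin DNA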
Apaf-1 inh – inhibitors of human Apaf-1 apoptosome; O14727; reconstituted apoptosome caspase-3 activity, DEVD-Rh110 fluorescence; inhibition, % at 20 µM; 0.71% of 330,000 active; AID 489030; active = inhibition of at least 40% at 20 µM;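 also: plate controls were DMSO wells for no effect and DEVD-CHO caspase inhibitor wells for full effect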
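Material: reconstituted apoptosome with Apaf-1, cytochrome c, caspase-9, procaspase-3, dATP. Technique: Rh110 fluorescence intensity. Buffer or medium: pH 7.5 Hepes buffer with CHAPS, BSA, DTT. Times: 30 min plus 50 min, RT.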
ANO1 activ – activators or potentiators of mouse TMEM16A chloride channel | Q8BHY3 | HEK293 TMEM16A/YFP-H148Q/I152L, iodide quench fluorescence; hits give low values | B-score at 10 µM | 0.3% of 340,000 active | AID 623877;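 active = fluorescence-ratio B-score plate-corrected deviation score at least 3 library SD below zero, with starting fluorescence score within 5 deviations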;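 also: channel opened by trigger with iodide after compound preincubation; score built on the fluorescence ratio of max minus min over baseline; more negative score means more quench and so TMEM16A activation or potentiation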
UBC13 polyUb – inhibitors of human UBC13 polyubiquitin chain formation | TR-FRET | AID 485273 | 0.47% of 330,000 active | inhibition, % at 20 µM; in the data active = inhibition above about 45%, passing the limit was not always enough
Target sequence (P61088 whole entry, looked up): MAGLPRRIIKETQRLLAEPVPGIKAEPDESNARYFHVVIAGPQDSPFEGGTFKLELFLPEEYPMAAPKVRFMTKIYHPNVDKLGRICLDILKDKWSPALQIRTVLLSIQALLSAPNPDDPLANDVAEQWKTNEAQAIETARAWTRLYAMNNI
TMEM16A inh – mouse TMEM16A channel inhibition, primary screen; HEK293 TMEM16A/YFP iodide influx fluorescence, ionomycin; normalized B-score (activity score, 25-100; higher = stronger inhibition) at 10 µM; 1.2% of 310,000 active; AID 588511;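 active = ratio plate-corrected score three or more library SD toward inhibition, starting fluorescence score within five deviations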;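 also: score derived from kinetic fluorescence span divided by baseline fluorescence per well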
TMEM16A reconf – TMEM16A (mouse) chloride channel inhibition, re-confirmation; shares compounds with TMEM16A inh; inhibition, % at 10 µM; 39% of 2,300 active; AID 652189; HEK293 TMEM16A/YFP-H148Q, iodide quench fluorescence; ionomycin added to raise cell calcium;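 active = mean duplicate percent inhibition, scaled so buffer wells are 0 and the reference blocker 100, over three buffer SD above buffer mean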
TMEM16A Ca cntr – calcium mobilization counter-screen hit for TMEM16A inhibitor series; shares compounds with TMEM16A inh; TMEM16A/YFP HEK293, Fluo4 calcium mobilization; calcium response (% of ionomycin), % at 10 µM; 2% of 2,300 active; AID 652231;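 active = duplicate-averaged calcium signal over 20% of the ionomycin maximum, relative to buffer baseline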;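 also: each well's signal is peak minus trough fluorescence divided by its pre-addition baseline; 0% = buffer wells and 100% = ionomycin wells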
Parental YFP cnt – parental YFP-HEK293 iodide quench counter-screen activity; shares compounds with TMEM16A inh; ionomycin; YFP ratio F(max-min)/F0 at 10 µM; 2,300 tested, under 10 active;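 active = yellow fluorescent protein signal ratio exceeding the buffer control mean by over 5 SD of those controls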;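 also: ratio is mean of duplicate wells from kinetic YFP trace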
ClC-1 inh – selectivity of TMEM16A inhibitors: inhibition of rat ClC-1 chloride channel; shares compounds with TMEM16A inh; CHO ClC-1-YFP, iodide influx fluorescence quench; iodide control reads 0, buffer control 100; ratio percent, % at 10 µM; 2,300 tested, under 10 active; AID 652236;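 active = duplicate-mean ratio percent above the mean of iodide-only control wells, which defines zero, plus 5 of their SD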;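 also: higher percent means stronger block of ClC-1 iodide influx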
An asterisk follows results filed as active; i = inactive; · = not tested or not shown.

SMILES | FID counter | Apaf-1 inh | ANO1 activ | UBC13 polyUb | TMEM16A inh | TMEM16A reconf | TMEM16A Ca cntr | Parental YFP cnt | ClC-1 inh
Cc1[nH]c(-c2ccc(F)cc2)cc1C(=O)N1CCN(c2ccccc2F)CC1 | -37 | 16 | i | -1 | i | · | · | · | ·
O=C(O)CCN1C(=O)/C(=C/c2ccc(-c3nc4ccccc4s3)o2)SC1=S | -1 | 8 | i | -138 | i | · | · | · | ·
O=C(c1cccc(COc2ccc(Cl)cc2Cl)c1)N1CCN(c2ccccn2)CC1 | -25 | 27 | i | -11 | 100* | i | i | -1.2 | -14
COc1ccc(CCC(=O)Nc2ccc(S(=O)(=O)Nc3nccc(C)n3)cc2)cc1 | -17 | 13 | i | 3 | i | · | · | · | ·
COC(=O)c1sc(NC(=O)C2CCCO2)c(C(=O)OC)c1C (stereo not drawn) | 1 | 13 | i | -4 | 25* | i | i | -1.2 | -17
O=C(CCC1COc2ccccc2O1)NCc1ccccc1 (stereo not drawn) | -3 | -10 | i | 1 | 100* | i | i | -1.1 | -16
CC1CC(=O)Nc2ccccc2N1C(=O)Cn1cnc2ccccc2c1=O (stereo not drawn) | · | -8 | i | 11 | · | · | · | · | ·
O=C(O)c1cc2c(ccc3ccccc32)oc1=O | -1 | -1 | i | 6 | i | · | · | · | ·
Clc1ccccc1CSC1=NCCN1 | -11 | -18 | i | 15 | i | · | · | · | ·
Nc1nc(-c2ccccc2)c(-c2ccccc2)n1N | 0 | 13 | i | 6 | i | i | i | -1.2 | -10
CCCCN(CCCC)c1ncnc2nc[nH]c12 | -26 | -1 | i | 29 | i | · | · | · | ·
COc1ccc(CN2CN(S(=O)(=O)c3ccccc3)c3nc4ccccc4nc32)cc1 | -5 | -10 | i | 6 | i | · | · | · | ·
CCOc1cc2[nH]c(=S)n(Cc3ccc(C(=O)NCC(OC)OC)cc3)c(=O)c2cc1OCC | 2 | 3 | i | 4 | 100* | i | i | -1.1 | -6
CN(CC(=O)Nc1ccc(F)cc1)C(=O)COC(=O)c1cc(Br)c(Br)s1 | · | · | i | · | · | · | · | · | ·
COc1ccc(CCNC(=O)CCN2C(=O)C(C)Oc3ccc(C)cc32)cc1OC (stereo not drawn) | -41 | 7 | i | 4 | 100* | i | i | -1.2 | -10
Cc1nn(-c2ccccc2)c(C)c1NC(=O)COc1ccc2ccccc2c1 | -38 | 19 | i | -2 | i | · | · | · | ·
CN(c1ccccc1)C(c1ccc(F)cc1)c1nnnn1C1CCCC1 (stereo not drawn) | -16 | 7 | i | -5 | i | i | i | -0.92 | -13
COC(=O)c1cc(=O)n(Cc2cccs2)c(=NCc2cccs2)s1 | -2 | -3 | i | 5 | 25* | i | i | -1 | -9
O=C1NC(=O)/C(=C/c2ccc(-c3cc(C(=O)O)ccc3Cl)o2)S1 | -5 | 16 | i | -12 | i | · | · | · | ·
O=C(Nc1cccc(Br)c1)c1cc2ccccc2o1 | -3 | -2 | i | 3 | 25* | i | i | -0.9 | -9
O=S(=O)(c1ccccc1Cl)N1CCCC1c1nc(-c2ccccc2Cl)no1 (stereo not drawn) | -12 | 18 | i | 8 | 100* | 18%* | i | -1.1 | -14
Cc1ccc(-c2onc(C)c2C)cc1S(=O)(=O)N1CCOc2ccccc21 | -28 | 25 | i | -4 | 100* | i | i | -1.2 | -6
CC(=O)Nc1ccc(S(=O)(=O)N[C@@H](C)C(=O)OCc2cc([N+](=O)[O-])cc3c2OCOC3)cc1 | -3 | -8 | i | 2 | i | · | · | · | ·
Fc1ccc2nc(Nc3nc4c(F)cccc4s3)sc2c1 | 4 | 23 | i | -10 | 25* | 25%* | i | -0.89 | -13
CCOC(=O)C(=O)Nc1ccc(S(=O)(=O)Nc2ncccn2)cc1 | 0 | -10 | i | 4 | 25* | i | i | -1.1 | 2
SMILES | FID counter | Apaf-1 inh | ANO1 activ | UBC13 polyUb | TMEM16A inh | TMEM16A reconf | TMEM16A Ca cntr | Parental YFP cnt | ClC-1 inh
Cc1cccc2nc(-c3cccnc3)c(NCCC(C)C)n12 | 5 | 11 | i | 20 | i | · | · | · | ·
CCOc1cc(/C=N/NC(=O)c2ccc(CN3CCOCC3)cc2)ccc1OCc1ccccc1 | -10 | 0 | i | 15 | 25* | 21%* | i | -1 | -10
CCOC(=O)N1CCN(c2nc3ccccc3nc2C(C#N)S(=O)(=O)c2ccc(C)cc2)CC1 (stereo not drawn) | -4 | 10 | i | -24 | 100* | 76%* | i | -1 | -19
COCCNC(=O)CNC(=O)c1nn(-c2ccc(OC)c(Cl)c2)c(=O)c2ccccc12 | -13 | 0 | i | -5 | i | · | · | · | ·
c1ccc(C[n+]2cccc3c4ccccc4ccc32)cc1 | 8 | -10 | i | 8 | 25* | i | i | -1.1 | -2
COC(=O)C1CCN(c2cc(=O)n(-c3ccccc3Cl)c(=O)[nH]2)CC1 | -1 | -11 | i | 5 | 100* | i | i | -1.1 | -6
O=C(O)Cc1coc2ccc3ccccc3c12 | -13 | 2 | i | 1 | i | · | · | · | ·
O=C(NCc1ccccc1)c1cc(-c2ccncc2)nc2ccccc12 | -28 | 13 | · | -1 | i | · | · | · | ·
Cc1ccc(NC(=O)CN2C(=O)COc3ccc(C)cc32)nc1 | -19 | -10 | i | -4 | 25* | i | i | -0.89 | -18
O=C(Nc1ccccc1N1CCCCC1)c1ccccc1F | -2 | 8 | i | -1 | 25* | i | i | -0.91 | -4
O=C(CSc1n[nH]c(-c2ccccc2O)n1)NC1CCCCC1 | -18 | 5 | i | 3 | 100* | i | i | -1.3 | 12
CNc1ccccc(-c2ccc3ccccc3n2)c1=O | -12 | 14 | i | -33 | i | · | · | · | ·
CCOCCCNC(=O)CCc1ccc(-n2cnc3cccnc32)cc1 | -13 | 1 | i | 4 | i | · | · | · | ·
CC(C)CNC(=S)N1CCC(c2nc(-c3ccc(F)cc3)no2)CC1 | -14 | -10 | i | 1 | 100* | i | i | -1 | -12
O=C(Nc1ccccc1)Nc1scc2c1c(=O)oc1ccccc12 | -1 | -13 | · | -9 | i | i | i | -1.2 | -12
COc1ccc(C)cc1N(CC(=O)O)S(=O)(=O)c1ccc(C)cc1 | -23 | 11 | i | -1 | i | i | i | -0.63 | -6
CC(CN1CCCC1)OC(=O)c1ccc(Br)cc1 (stereo not drawn) | 0 | -1 | i | 1 | i | · | · | · | ·
N#CC1(Cc2ccc(Cl)cc2)c2ccccc2C=CN1C(=O)c1ccccc1 (stereo not drawn) | -5 | 6 | i | 3 | 25* | i | i | -0.98 | -6
O=C(COc1c(Cl)cccc1Cl)Nc1ccccc1N1CCCC1 | -26 | 28 | i | 11 | 25* | i | i | -1.3 | -16
COCCn1c(C)cc(C(=O)CSc2ncn[nH]2)c1C | 0 | -2 | i | 14 | 100* | i | i | -1.1 | -7
